# Results: PubChem BioAssay AID504382 (The Scripps Research Institute Molecular Screening Center, 2011)
# The campaign covered roughly 2,500 compounds. About 460 (18%) were called active. A selection follows. A number with no mark means an inactive call.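 How the source made its calls: active means mean activation above a cutoff of low control average plus 3 SD from the earlier screen (cut at about 12% in these data); inactive means the rest.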
# Assay: compound fluorescence interference without thin filaments, confirmation, artefact control for cardiac RTF calcium sensitizer project, biochemical (AID 504382)
# Conditions: IANBD fluorescence interference counterscreen, buffer, EC20 Ca2+; at 7.2 µM; hits give high values; scaled: EC20 calcium 0, EC100 calcium 100
# Method in brief: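 Medium: MOPS/KCl/MgCl2/EGTA/NTA/DTT buffer, pH 7.2 | Reagent: EC20 calcium, 0.472 mM | Compound dosing: 7.2 µM single dose | Times: 15 min compound exposure at 25 °C | Signal: Fluorescence, 480/540 nm | Measure: Interference relative to controls | Repeats: Triplicate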
row,Compound,fluorescence artifact activation
1,CN(CC(=O)NCc1ccco1)S(=O)(=O)c1cccc2cccnc12,6.75%
2,CCC1(C)COC(c2ccc(OC)c(OC)c2)OC1 (centres undefined),0.06%
3,O=C1NCCCCC1NS(=O)(=O)c1cccc(C(F)(F)F)c1 (centres undefined),0.33%
4,O=c1[nH]c2c(s1)C=Nc1ccccc1N2,0.01%
5,CC(=O)c1cc(NC(=O)c2ccc(Cl)cc2)c(=O)oc1/C=C/N(C)C,0.02%
6,Cc1cc(C=C2C(=O)CCCC2=O)c(C)n1-c1ccccc1,0.05%
7,COc1ccccc1/C=C/C=C1\Oc2c(ccc(O)c2CN2CCN(CCO)CC2)C1=O,11.9% (active)
8,CCNC(=O)NNC(=O)C1CC(c2cccs2)=NO1 (centres undefined),0%
9,CCN1C(=S)N[C@@H](CCc2ccccc2)[C@H](C(=O)OC)[C@H]1C,20.1% (active)
10,CCOCCc1nnc(NC(=O)COC)s1,0.06%
11,COc1ccc(NC(=O)c2cc(C)on2)cc1OC,0.84%
12,CCOC(=O)c1sc2nc(C)nc(SCC(=O)NC3CCS(=O)(=O)C3)c2c1C (centres undefined),8.03%
13,CC(=O)c1cccc(NC(=O)Cn2nc(-c3ccccc3Cl)ccc2=O)c1,0.29%
14,CCOc1cc(/C=C2\N=C(SC(C)C(N)=O)N(c3ccc(OC(F)F)cc3)C2=O)ccc1O (centres undefined),3.79%
15,S=C(Nc1cc(Cl)ccc1Oc1ccccc1)N1CCN(c2ccccn2)CC1,23.1% (active)
16,CC1=Nc2ccccc2/C1=C/c1sc(=S)n(-c2cccc(C(=O)O)c2)c1O,0.55%
17,CN(C)c1ccc(/C=C2\N=C(C(C)(C)C)OC2=O)cc1,0.15%
18,C=CCN1C(=O)/C(=C\C=C2\N(C)c3ccccc3C2(C)C)SC1=S,0.06%
19,CCN1C(=O)c2cccc3c(N)ccc(c23)C1=O,0.02%
20,Cn1ncc2c(O/N=C(\N)c3ccc(C(F)(F)F)cc3)ncnc21,18.5% (active)
21,Cc1cc(Cl)ccc1OCC(=O)Nc1nc(-c2cccs2)cs1,0.04%
22,Cn1nc(NC(=O)C2CCC2C(=O)O)c2c(F)cccc21 (centres undefined),7.56%
23,CC1CC1c1ccc(/C=C(\C#N)C(=O)Nc2ccc(Cl)cc2Cl)o1 (centres undefined),5.23%
24,COC(=O)Cn1cc(/C=C/c2cc[n+](C)cc2)c2ccccc21,1.9%

row,Compound,fluorescence artifact activation
1,CCCCCCN1C=CC(=C/C=C(\C#N)C(=O)OCC)C=C1,168% (active)
2,CC(NC(=O)CN1CCC(C(N)=O)CC1)c1ccccc1 (centres undefined),-0.04%
3,CC(=O)c1ccc(S(=O)(=O)Nc2ccc(C(=O)N3CCC3)cc2)cc1,0.27%
4,CN(C)/C=C1\C=C2C(=O)c3ccccc3N2C1=O,21% (active)
5,COc1ccc(CNC(=O)c2cc3c(s2)CS(=O)C3)cc1 (centres undefined),0.1%
6,CC1=NN(C(=O)c2ccc(Cn3ccc([N+](=O)[O-])n3)cc2)C(O)(C(F)(F)F)C1 (centres undefined),5.1%
7,O=C(c1ccc(Cn2cc([N+](=O)[O-])cn2)o1)N1N=C(C(F)F)CC1(O)C(F)F (centres undefined),3.96%
8,COc1ccc(N2C(=O)C3C(C2=O)C(C(=O)c2ccc(Cl)cc2)N2CCCC32)cc1 (centres undefined),2.56%
9,COc1ccccc1C(=O)n1nc(-c2ccccc2)nc1N,-0.09%
10,COc1cccc(CNC(=O)CCS(=O)(=O)c2cc3c(cc2C)NC(=O)CO3)c1,0.09%
11,CCn1c(C)c(CCC(=O)O)c(=O)n2nc(-c3ccccc3OC)cc12,0.2%
12,COc1ccc(Nc2nc3ccc(C)cc3cc2C#N)c(OC)c1,0.04%
13,COc1cccc2c1C(=O)c1c(O)c3c(c(O)c1C2=O)CC(O)(C(C)=O)CC3OC1CC(N(C)C)C(O)C(C)O1 (centres undefined),0%
14,CCOc1ccc(N(C)c2ccc(/C=C3/SC(=S)NC3=O)cc2)cc1,0.1%
15,Cc1ccc(SCC(=O)c2sc(-c3ccccc3)nc2C)cc1,10.1%
16,COc1ccc(N2CCN(c3ccc([N+](=O)[O-])cc3Cl)CC2)cc1,18.2% (active)
17,c1ccc(-n2ncc(-c3nn[nH]n3)n2)cc1,48.8% (active)
18,CCOc1ccc(NC(=O)/C(C#N)=C/c2ccc(N3CCCC3)c(C)c2)cc1,0.06%
19,Cc1cc(/C=C2\SC(=S)N(Cc3ccco3)C2=O)c(C)n1-c1ccccc1,3.1%
20,CCN1CC=C2C(C#N)=C(N)C(C#N)(C#N)[C@H](c3cccc(OC)c3OC)[C@H]2C1,0.43%
21,CCN=C(NC#N)SCc1c(F)cccc1Cl,0.17%
22,CCCCN1C(=O)/C(=C/C=C2/CC(C)(C)CN2C)SC1=S,-0.02%
23,COc1cccc2c1C(=O)c1c(O)c3c(c(O)c1C2=O)C[C@@](O)(C(=O)CO)C[C@@H]3OC1CC(N)C(O)C(C)O1 (some centres undefined),0.06%
24,NS(=O)(=O)c1cccc(NC(=O)CCc2ccc(S(=O)(=O)N3CCOCC3)cc2)c1,31.3% (active)

row,Compound,fluorescence artifact activation
1,COc1ccc(-n2nc3c(N4CCC(C(=O)N5CCC(C)CC5)CC4)nnc(C)c3c2C)cc1,0.01%
2,Cc1cc(C)c(C#N)c(Sc2nnnn2-c2ccccc2)n1,11.6%
3,Cc1nc(NC(=O)c2ccccc2[N+](=O)[O-])sc1C(=O)N(C)C,0.02%
4,NC(=O)CC(NC(=O)Cc1ccc(Cl)cc1)c1ccc(N2CCN(c3ccccn3)CC2)c([N+](=O)[O-])c1 (centres undefined),51.4% (active)
5,COc1cc(/C=C(/C#N)C(=O)NCCCc2ccccc2)ccc1OCC(=O)O,0.24%
6,O=[N+]([O-])c1ccc(/C=C/C2=NN(c3ccccc3)C(c3ccco3)C2)cc1 (centres undefined),6.35%
7,COc1cc(OC)c(OC)cc1/C=C1\Oc2cc(OCC(=O)N3Cc4ccccc4C[C@H]3C(=O)O)ccc2C1=O,-0.01%
8,O=c1c2ccccc2nc(SCc2nc(-c3ccccc3)no2)n1-c1ccc(F)cc1,0.14%
9,CC(C)c1ccc(/C=C2\Oc3c(ccc(O)c3CN3CCN(C)CC3)C2=O)cc1,-0.06%
10,CCN1C(=O)/C(=C/c2ccc(N3CCCC3)cc2)NC1=S,0.26%
11,CCCC1C(c2ccccc2)C(C#N)(C#N)C2(C#N)CC1(N)NC2=O (centres undefined),0.01%
12,COc1ccc2[nH]c3c(c2c1)CCNC3c1ccc([N+](=O)[O-])o1 (centres undefined),-0.02%
13,Cc1ccccc1N1C(=O)c2cccc3c(N(C)CCO)ccc(c23)C1=O,-0.04%
14,CCOc1ccc(C(=O)NCC(=O)N2CCC3CCCCC3C2)cc1OCC (centres undefined),59.4% (active)
15,COc1cccc(/C(O)=C/c2nc3ccc(C(=O)NCCc4cccc(C)c4)cc3[nH]c2=O)c1,0.04%
16,CCn1c(CSCc2ccccc2)n[nH]c1=S,0.18%
17,COCCn1c(=NC(=O)/C=C/c2ccccc2)sc2cc(NC(C)=O)ccc21,3.82%
18,O=C(Nc1ccc(Cl)c(Cl)c1)Nc1ccc([N+](=O)[O-])cn1,8.85%
19,N#C/C(=C\c1ccc(-c2ccccc2C(=O)O)o1)c1nc2ccccc2[nH]1,1.15%
20,CN(C)c1ccc(/C=C(/C#N)C(=O)NCc2ccccc2)o1,2.9%
21,CC(=O)Nc1ccc(N2C(=O)CSC2c2ccc(F)cc2)cc1 (centres undefined),47.7% (active)
22,Cc1nc2c(C#N)cnn2c2c1CCN(Cc1ccccc1)N2C,138% (active)
23,O=C1Nc2ccccc2/C1=C/c1cnc(-c2ccccc2)[nH]1,36.5% (active)
24,COC(=O)c1cc2c(cc1NC(=O)CSCCc1ccccn1)OCO2,0.01%

row,Compound,fluorescence artifact activation
1,COc1cc(/C=C/C(=O)CC(=O)/C=C/c2ccc(O)c(OC)c2)ccc1O,0.15%
2,O=C(NCc1cccc(F)c1)c1cccc2c1C(=O)c1ccc(N3CCC(Cc4ccccc4)CC3)cc1S2(=O)=O,3.97%
3,O=C(c1ccccc1)N1CCCCC1,2.65%
4,O=C(NCCCN1CCCC1=O)c1cccc(S(=O)(=O)Nc2ccc(Br)cc2)c1,0.07%
5,COc1ccccc1Nc1nc(N2CCOCC2)nc(N2CCOCC2)n1,0%
6,C=CCn1cc(/C=C/c2cc[n+](C)cc2)c2ccccc21,0.14%
7,O/C=c1\ccc2cccc3nc(C(F)(F)F)nc1c23,1630% (active)
8,Cc1ccc2nc3nc(NCC4CCCO4)c(C(=O)NC4CCCC4)cc3c(=O)n2c1 (centres undefined),0.12%
9,CCc1ccc(C(=O)NNc2cc(Cl)ccc2Cl)cc1,0.03%
10,COc1cccc2c1C(=O)c1c(O)c3c(c(O)c1C2=O)CC(O)(C(C)=O)CC3OC1CC(O)C(O)C(C)O1 (centres undefined),24.9% (active)
11,COc1ccc(NC(=O)CSc2nncc3ccccc23)cc1,0.15%
12,Brc1ccc(C2=CC(c3ccco3)n3ncnc3N2)cc1 (centres undefined),0.04%
13,COC(=O)c1ccc(CSc2nnc(NCc3ccccc3)s2)o1,4.53%
14,CC(=O)c1cccc(Nc2cc(C)nc3ccc(C)cc23)c1,4.88%
15,Cc1ccc(Cl)c(NC(=O)CN(C)CC(=O)Nc2ccc(F)c(F)c2F)c1Cl,0.02%
16,CCN(C(=O)CSc1nnc(COc2ccccc2F)n1N)c1c(N)n(Cc2ccccc2)c(=O)[nH]c1=O,382% (active)
17,O=C1c2ccccc2-c2onc3ccc(Oc4ccccc4)c1c23,0.44%
18,COC(=O)C1(C)NC(c2ccc(C)cc2)C2C(=O)N(c3ccc(F)cc3)C(=O)C21 (centres undefined),3.94%
19,Cc1ccc2c(c1)[C@H]1[C@H](CO2)[C@H](c2ccccc2)[C@]2(C)C(=O)N(Cc3ccc(F)cc3)CC(=O)N12,0.19%
20,CCOC(=O)c1sc(=NC(=O)c2cc(OC)c(OC)c(OC)c2)n(C)c1C,80.1% (active)
21,O=c1[nH]ncc2c3ccccc3n(Cc3cccc(Cl)c3)c12,-0.06%
22,O=C1NCCN1c1ncc([N+](=O)[O-])s1,4.21%
